CAL PDZ FP-1 – inhibitors of human CAL PDZ peptide binding. Q9HD26. purified CAL PDZ, TMR-peptide fluorescence polarization, 1 h. inhibition, % at 24.9 µM. hit rate 0.92% among 300,000. AID 602252;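 active = mean inhibition of at least 30% with at least half of replicates also reaching 30%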;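 also: 0% = DMSO neutral control and 100% = excess unlabeled competitor peptide PRC23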
CAL PDZ FP-2 – blocks peptide binding to human CAL PDZ domain; purified CAL PDZ, TMR-peptide fluorescence polarization, 1 h; inhibition, % at 20 µM; hit rate 0.02% among 330,000; AID 504414;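 active = highest replicate inhibition of at least 40%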;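 also: plate controls were DMSO neutral control wells for no effect and unlabeled competitor peptide control wells for full effect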
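Assay system – tagged CAL PDZ protein CerCALP, purified · Timing – 1 h at RT · Compound – single point, 20 µM · Measured by – fluorescence polarization from S- and P-plane intensities, G-factor corrected · Evaluation – inhibition from polarization loss · Probe or stimulus – TMR reporter peptide T*-PRC34 · Buffer or medium – pH 7.4 phosphate-saline buffer, reducing agent, detergent, IgG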
ERAP1 inh – ERAP1 (human) enzyme inhibition | recombinant ERAP1, Leu-AMC fluorescence, 60 min | inhibition, % at 10.7 µM | Q9NZ08 | hit rate 0.15% among 340,000;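 active = mean replicate inhibition of at least 30%, or all replicates individually reaching that 30% level; inactive = mean below 30% and not every replicate reaching it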;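 also: 0% = neutral control wells and 100% = L-leucinethiol positive control wells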
PDI turbidity – blocks human protein disulfide isomerase activity; hit rate 0.052% among 350,000; PDI insulin aggregation turbidity, A650, 90 min; AID 588391; inhibition, % at 10 µM;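 active = mean inhibition across replicates of 30% or more, whatever share of single replicates reach that level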
Target sequence (P07237 whole entry, looked up): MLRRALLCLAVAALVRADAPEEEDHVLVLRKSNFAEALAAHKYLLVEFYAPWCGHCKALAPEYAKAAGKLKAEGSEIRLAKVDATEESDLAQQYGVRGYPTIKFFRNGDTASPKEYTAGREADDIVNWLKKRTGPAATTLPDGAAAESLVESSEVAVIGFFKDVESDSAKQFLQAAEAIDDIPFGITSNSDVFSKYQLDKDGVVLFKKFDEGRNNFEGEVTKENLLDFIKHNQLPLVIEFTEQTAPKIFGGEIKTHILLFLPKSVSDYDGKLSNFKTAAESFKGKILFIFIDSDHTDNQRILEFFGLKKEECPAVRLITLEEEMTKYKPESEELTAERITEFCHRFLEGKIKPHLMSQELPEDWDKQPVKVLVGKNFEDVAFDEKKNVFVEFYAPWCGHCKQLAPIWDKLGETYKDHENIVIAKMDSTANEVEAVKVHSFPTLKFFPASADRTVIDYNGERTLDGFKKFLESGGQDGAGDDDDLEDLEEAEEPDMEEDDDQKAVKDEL
ERp5 inh – blocks human ERp5 reductase activity on insulin. Q15084. ERp5 insulin aggregation, absorbance 650 nm, 90 min. inhibition, % at 9.99 µM. hit rate 0.05% among 350,000;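 active = mean replicate inhibition above about 25%, with every replicate also reaching it, limit read from the data, passing the limit was not always enough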
Rin1-Abl PPI inh – inhibitors of human Rin1-Abl protein interaction; P00519+Q13671; TR-FRET Rin1/Abl binding, biochemical; inhibition, % at 7.35 µM; hit rate 0.4% among 360,000; AID 588664; in the data active = inhibition above about 5%, passing the limit was not always enough
Active calls of the source: *; . = no result shown. Only some compounds are listed: those with a hit (about 1.1% of all), similar ones and a draw of the others.

SMILES | CAL PDZ FP-1 | CAL PDZ FP-2 | ERAP1 inh | PDI turbidity | ERp5 inh | Rin1-Abl PPI inh
Brc1ccc(-n2cnc(-c3ccccc3)c2)cc1 | 51.3* | -2.9 | -0.4 | -3.4 | -2.4 | -3.6
Oc1ccc(CNc2ccccc2F)c2cccnc12 | 1.7 | -2.9 | . | -2.6 | 3.8 | -4.7
Cc1cc(C)n(CC(=O)c2cccc([N+](=O)[O-])c2)n1 | 35.9* | -1.3 | -0.3 | 7.9 | -4.1 | 3.7
OC[C@@H]1[C@H](c2ccccc2)C2(CN(Cc3nccs3)C2)N1CCC(F)(F)F | . | . | 4.5 | . | 20.2 | .
C=CCn1c(SCC(=O)N2CCCCC2)nnc1-c1ccncc1 | 4.2 | -0.5 | 3.4 | 6.8 | -0.8 | 5.3
CN(CCC#N)C(=O)COC(=O)c1ccc2c(=O)n3c(nc2c1)CCC3 | -2.2 | -1.1 | -9.6 | -0.7 | -5.4 | 1.8
CCS(=O)(=O)Nc1cc(OC)c(OC)cc1Cc1nccc2cc(OC)c(OC)cc12 | 65.0* | -0.9 | 2.8 | -6.1 | 2.3 | -4.2
CN1/C(=C/c2cccc[n+]2CCO)Sc2ccccc21 | -0.9 | 0.4 | 12.7 | -8.2 | 2.4 | -5.3
O=C(NCCc1ccccc1)c1ccc(NC(=O)C2CC2)cc1 | 58.6* | -0.5 | 0.7 | -6.0 | -0.1 | -2.9
CN(c1ccccc1)S(=O)(=O)c1cccc(C(=O)NCCc2c[nH]c3ccccc23)c1 | 59.4* | 8.7 | . | 4.6 | 4.4 | -0.1
O=C(O[C@@H]1OC2COC(=O)c3cc(O)c(O)c(O)c3-c3c(cc(O)c(O)c3O)C(=O)O[C@@H]([C@H]1O)[C@@H]2O)c1cc(O)c(O)c(O)c1 | -0.6 | 1.4 | . | 5.2 | . | 68.7*
CC(=O)N1[C@@H]2c3ccc(/C=C/c4ccccc4)c(=O)n3C[C@H]1[C@H](CO)[C@H]2C(=O)N1CCOCC1 | . | . | 88.1* | . | -0.4 | .
CC1(C)CC(NC(=O)C2CCN(S(=O)(=O)c3ccccc3C(F)(F)F)CC2)CC(C)(C)N1 | -2.2 | 1.3 | 1.6 | 6.6 | -3.0 | -0.9
O=C(Nc1ccc(S(=O)(=O)NCc2ccco2)cc1)c1ccc(F)cc1 | -1.4 | 0.3 | 2.0 | 1.2 | 0.0 | 3.0
CCOC(=O)C1CCN(C(=O)CCCn2nc(CC)n3c(cc4occc43)c2=O)CC1 | . | -1.1 | 3.2 | 12.7 | -9.4 | 0.1
CCNC(=O)c1ccccc1NC(=O)C1CC(=O)N(C(C)C)C1 (centres undefined) | 61.9* | 3.1 | -0.5 | 8.6 | 10.1 | -0.1
CCN1/C(=C/C=C/c2oc3ccc(-c4ccccc4)cc3[n+]2CC)Oc2ccc(-c3ccccc3)cc21 | 35.6* | -3.9 | -1.9 | 0.5 | -2.2 | -20.4
Cc1ccc(-n2c(CSc3nc(C)cc(C)n3)nnc2SCC(=O)NCc2ccco2)cc1 | 104.0* | 0.5 | . | 2.4 | . | -3.0
COC(=O)CCCCCCCCCC[N+]1(C)CCCCC1 | -2.4 | -1.7 | . | 19.4 | . | -0.8
C[C@H](CO)N1C[C@H](C)[C@@H](CN(C)Cc2ccc(Oc3ccccc3)cc2)Oc2ccc(NS(=O)(=O)c3cccs3)cc2CC1=O | . | . | 1.3 | . | 3.1 | .
S=C(NCCCN1CCOCC1)NCCCN1CCOCC1 | 4.4 | -0.3 | 1.2 | -2.3 | -4.4 | 0.5
O=C(C[C@@H]1C=C[C@H](NC(=O)Nc2ccc(F)cc2)[C@@H](CO)O1)NCCN1CCCC1 | . | . | 4.0 | . | -0.2 | .
O=C(C[C@H]1CC[C@H](NC(=O)C2CCC2)[C@@H](CO)O1)NCc1ccccc1Cl | . | . | 3.9 | . | -0.4 | .
Cc1c(NS(=O)(=O)c2ccc(S(=O)(=O)c3ccccc3)s2)c(=O)n(-c2ccccc2)n1C | 50.4* | -0.1 | . | -3.2 | -2.8 | 1.7
CCCNC(=O)C[C@H]1CC[C@H]2[C@@H](COC[C@@H](O)CN2Cc2ccc(Cl)c(Cl)c2)O1 | . | . | 0.8 | . | 1.5 | .
SMILES | CAL PDZ FP-1 | CAL PDZ FP-2 | ERAP1 inh | PDI turbidity | ERp5 inh | Rin1-Abl PPI inh
O=C(NCc1nnc(SCC(=O)N2CCCC2)o1)c1c(F)cccc1Cl | -4.2 | -2.9 | . | 4.5 | . | 4.1
CCCN(Cc1ccccc1)C(=S)Nc1ccc(C(C)=O)cc1 | 3.0 | 0.1 | -3.3 | 3.6 | 1.0 | -1.1
CC(=O)OC1C2CCC1C([N+]1(C)CCCCC1)CC2 (centres undefined) | -4.4 | -1.2 | 35.2* | 0.3 | 5.2 | 2.6
COc1ccccc1N1CCN(C(=O)C(=O)N/N=C/c2cccc(O)c2)CC1 | -5.5 | . | . | 36.1* | . | 1.7
Cc1cccc2sc(N(CCCN(C)C)C(=O)c3ccc4ncsc4c3)nc12 | -2.4 | -5.2 | 76.2* | -7.7 | -3.7 | 0.2
COCCCNC(=O)c1ccc2c(=O)n(Cc3ccc4c(c3)OCO4)c(=S)[nH]c2c1 | -1.8 | -0.2 | . | 0.0 | . | 0.2
CCCCCn1c(=O)[nH]c2cc(C(=O)NC3CCN(Cc4ccccc4)CC3)ccc2c1=O | -1.2 | -1.7 | -0.8 | 1.0 | 7.1 | 0.2
CCOC(=O)C1CCCN(Cc2ccccc2C)C1 (centres undefined) | -10.1 | -0.3 | . | -5.4 | . | -0.8
COC(=O)c1cc(S(=O)(=O)NCCc2ccc(SC)cc2)c[nH]1 | 75.6* | -1.2 | -3.9 | 8.0 | -2.7 | 0.4
CCC(=O)N1[C@@H](CO)[C@@H]2c3ccccc3N(C(=O)Nc3cccc(Cl)c3)C[C@@H]21 | . | . | 0.4 | . | 4.5 | .
COCCCn1c(C(=O)Nc2ccc3c(c2)OCO3)cc2c(=O)n3ccccc3nc21 | -2.0 | 1.2 | 3.1 | -9.5 | -2.4 | 0.4
COc1ccccc1NC(=S)N(Cc1ccc(C(=O)O)cc1)Cc1ccc(OC)c(OC)c1 | 50.2* | 0.1 | 1.1 | -6.4 | 1.8 | 0.3
COCCCNCC(O)COc1cccc2[nH]c(C)cc12 (centres undefined) | 1.8 | 0.2 | 32.2* | -7.8 | -2.7 | 2.5
CN(C)c1ccc(C=c2c3cc(O)ccc3n3c2cc(-c2ccccc2)[n+]3C)cc1 | -6.0 | 34.6 | 55.9* | -0.2 | -4.6 | -12.0
COc1cccc(C(=O)NCCOc2cc(C)cc(C)c2)c1 | 38.4* | -2.2 | . | 16.5 | . | -2.2
Cc1cccc(N(O)C(=O)Nc2cccc(Cl)c2)c1 | 31.3* | -1.5 | -0.4 | 1.1 | 3.7 | -1.5
CCOc1cccc(CN2CCCC(CNC(=O)c3cccc(OC)c3OC)C2)c1 (centres undefined) | -5.1 | . | -1.7 | 0.5 | 4.6 | -5.5
CS(=O)(=O)N1[C@H](C#N)[C@H](c2ccccc2)[C@H]1CO | . | . | 0.8 | . | -5.5 | .
CC(=O)OC1COC(n2c(O)c(N=NC(N)=S)c3ccccc32)C(OC(C)=O)C1OC(C)=O (centres undefined) | 37.9* | -0.7 | -0.4 | 9.5 | -12.1 | -3.3
CCOC(=O)c1cnc2nc(C(F)(F)F)[nH]n2c1=O | 102.7* | -0.9 | . | -1.9 | . | -0.6
CCNc1c([N+](=O)[O-])c(=O)oc2ccccc12 | 56.2* | -2.2 | -2.5 | 3.0 | -3.9 | -1.2
Cc1ccc(C(=O)NCCN2C3=NC[C@H](Cc4ccc(O)cc4)N3C[C@H]2Cc2ccc(O)cc2)cc1Br | -2.4 | -11.7 | 0.6 | 39.7* | 0.8 | -0.2
OCCC1CN(Cc2ccc3cc(Cl)ccc3n2)CCN1Cc1ccsc1 (centres undefined) | 72.4* | -0.5 | -3.6 | -7.5 | 4.6 | 1.8

From PubChem BioAssay
